Results taken from ChEMBL document CHEMBL3272012, “5-(Tetradecyloxy)-2-furancarboxylic acid and related hypolipidemic fatty acid-like alkyloxyarylcarboxylic acids” (J Med Chem, 1977).
Each block holds one compound with its values, some of them ahead of it.

Key:
[1] = tested on: Rattus norvegicus; test: Hypolipidemic activity in Wistar rat assessed as reduction in plasma cholesterol level at 499 umol/kg/day administered through diet for 4 days; type: functional; details: 96 h
In short: (§1)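 Young male Wistar rats, 170-190 g initial weight, groups of six, given compound mixed thoroughly into Purina Lab Chow ad libitum for 4 or 10 days as stated. Daily dose calculated from food consumption and body weight. Bled by cardiac puncture at end of treatment; plasma cholesterol measured by automated procedure. Expressed as percent reduction versus simultaneous untreated control group; Student's t test.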

[2] = tested on: Rattus norvegicus; test: Increase in cholesterol level in Wistar rat liver at 499 umol/kg/day administered through diet for 4 days; type: ADME, organism-based; details: in vivo, po, 96 h
[3] = tested on: Rattus norvegicus; test: Increase in liver weight in Wistar rat at 499 umol/kg/day administered through diet for 4 days; type: ADME, organism-based; details: in vivo, po, 96 h
In short: (§2)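 Male Wistar rats (170-190 g initial), groups of six, dosed via diet ad libitum for 4 or 10 days, daily dose from food consumption. Liver wet weight measured, expressed as g/100 g final body weight, compared with untreated controls run simultaneously.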

[4] = tested on: Rattus norvegicus; test: Hypolipidemic activity in Wistar rat assessed as reduction in plasma triglyceride level at 499 umol/kg/day administered through diet for 4 days; type: functional; details: 96 h
In short: (§3)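 Young male Wistar rats (initial weight 170-190 g), groups of six, fed compound mixed into Purina Lab Chow ad libitum for 4 or 10 days; daily dose calculated from food consumption and body weight. Bled by cardiac puncture; plasma cholesterol and triglycerides by automated procedures; percent reduction versus simultaneous untreated controls, Student's t test.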

[5] = tested on: Rattus norvegicus; test: Increase in cholesterol level in Wistar rat liver at 401 umol/kg/day administered through diet for 4 days; type: ADME, organism-based; details: in vivo, po, 96 h
[6] = tested on: Rattus norvegicus; test: Hypolipidemic activity in Wistar rat assessed as reduction in plasma triglyceride level at 401 umol/kg/day administered through diet for 4 days; type: functional; details: 96 h; in short: as §3
[7] = tested on: Rattus norvegicus; test: Hypolipidemic activity in Wistar rat assessed as reduction in plasma cholesterol level at 401 umol/kg/day administered through diet for 4 days; type: functional; details: 96 h
In short: (§4)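 Young male Wistar rats, 170-190 g at start, in groups of six, given compound mixed into Purina Lab Chow ad libitum for 4 or 10 days as stated. Daily dose was calculated from food consumption and body weight. Plasma was taken by cardiac puncture at the end and cholesterol measured by automated procedure. Results are % reduction versus a concurrent untreated control group, with Student's t test.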

[8] = tested on: Rattus norvegicus; test: Increase in liver weight in Wistar rat at 401 umol/kg/day administered through diet for 4 days; type: ADME, organism-based; details: in vivo, po, 96 h; in short: as §2
[9] = tested on: Rattus norvegicus; test: Hypolipidemic activity in Wistar rat assessed as reduction in plasma triglyceride level at 558 umol/kg/day administered through diet for 10 days; type: functional; details: 240 h; in short: as §3
[10] = tested on: Rattus norvegicus; test: Hypolipidemic activity in Wistar rat assessed as reduction in plasma triglyceride level at 179 umol/kg/day administered through diet for 10 days; type: functional; details: 240 h; in short: as §3
[11] = tested on: Rattus norvegicus; test: Increase in cholesterol level in Wistar rat liver at 558 umol/kg/day administered through diet for 10 days; type: ADME, organism-based; details: in vivo, po, 240 h
In short: (§5)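 Male Wistar rats (170-190 g), six per group, given compound by admixture to lab chow ad libitum for 4 or 10 days, dose derived from food intake. Liver cholesterol determined by automated procedure, expressed as mg/g wet tissue, compared with an untreated control group by Student's t test.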

[12] = tested on: Rattus norvegicus; test: Hypolipidemic activity in Wistar rat assessed as reduction in plasma cholesterol level at 558 umol/kg/day administered through diet for 10 days; type: functional; details: 240 h; in short: as §3
[13] = tested on: Rattus norvegicus; test: Increase in cholesterol level in Wistar rat liver at 1498 umol/kg/day administered through diet for 10 days; type: ADME, organism-based; details: in vivo, po, 240 h
[14] = tested on: Rattus norvegicus; test: Hypolipidemic activity in Wistar rat assessed as reduction in plasma triglyceride level at 1498 umol/kg/day administered through diet for 10 days; type: functional; details: 240 h
In short: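 Young male Wistar rats, 170-190 g initial weight, six per group, fed drug mixed thoroughly into Purina Lab Chow ad libitum for the stated days; daily dose calculated from food consumption and body weight. Bled by cardiac puncture at end; plasma cholesterol and triglycerides by automated procedures, expressed as percent reduction versus simultaneous untreated controls; Student's t test.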

[15] = tested on: Rattus norvegicus; test: Increase in liver weight in Wistar rat at 1498 umol/kg/day administered through diet for 10 days; type: ADME, organism-based; details: in vivo, po, 240 h
[16] = tested on: Rattus norvegicus; test: Increase in cholesterol level in Wistar rat liver at 179 umol/kg/day administered through diet for 10 days; type: ADME, organism-based; details: in vivo, po, 240 h; in short: as §5
[17] = tested on: Rattus norvegicus; test: Hypolipidemic activity in Wistar rat assessed as reduction in plasma cholesterol level at 179 umol/kg/day administered through diet for 10 days; type: functional; details: 240 h; in short: as §4
[18] = tested on: Rattus norvegicus; test: Hypolipidemic activity in Wistar rat assessed as reduction in plasma cholesterol level at 1498 umol/kg/day administered through diet for 10 days; type: functional; details: 240 h; in short: as §4
[19] = tested on: Rattus norvegicus; test: Increase in liver weight in Wistar rat at 558 umol/kg/day administered through diet for 10 days; type: ADME, organism-based; details: in vivo, po, 240 h; in short: as §2
[20] = tested on: Rattus norvegicus; test: Hypolipidemic activity in Wistar rat assessed as reduction in plasma triglyceride level at 538 umol/kg/day administered through diet for 10 days; type: functional; details: 240 h
[21] = tested on: Rattus norvegicus; test: Increase in cholesterol level in Wistar rat liver at 538 umol/kg/day administered through diet for 10 days; type: ADME, organism-based; details: in vivo, po, 240 h
[22] = tested on: Rattus norvegicus; test: Increase in liver weight in Wistar rat at 538 umol/kg/day administered through diet for 10 days; type: ADME, organism-based; details: in vivo, po, 240 h
[23] = tested on: Rattus norvegicus; test: Hypolipidemic activity in Wistar rat assessed as reduction in plasma cholesterol level at 538 umol/kg/day administered through diet for 10 days; type: functional; details: 240 h; in short: as §1
[24] = tested on: Rattus norvegicus; test: Increase in liver weight in Wistar rat at 339 umol/kg/day administered through diet for 4 days; type: ADME, organism-based; details: in vivo, po, 96 h
[25] = tested on: Rattus norvegicus; test: Hypolipidemic activity in Wistar rat assessed as reduction in plasma cholesterol level at 339 umol/kg/day administered through diet for 4 days; type: functional; details: 96 h; in short: as §4
[26] = tested on: Rattus norvegicus; test: Hypolipidemic activity in Wistar rat assessed as reduction in plasma triglyceride level at 339 umol/kg/day administered through diet for 4 days; type: functional; details: 96 h
In short: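 Young male Wistar rats (170-190 g initial weight), groups of six, were fed compound mixed into lab chow ad libitum for 4 or 10 days alongside an untreated control group. Daily dose was calculated from food consumption and body weight. Rats were bled by cardiac puncture, and plasma triglyceride was measured by automated procedure. Results are expressed as percent reduction from simultaneous controls, with Student's t test.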

[27] = tested on: Rattus norvegicus; test: Increase in cholesterol level in Wistar rat liver at 339 umol/kg/day administered through diet for 4 days; type: ADME, organism-based; details: in vivo, po, 96 h
[28] = tested on: Rattus norvegicus; test: Increase in liver weight in Wistar rat at 472 umol/kg/day administered through diet for 4 days; type: ADME, organism-based; details: in vivo, po, 96 h
[29] = tested on: Rattus norvegicus; test: Hypolipidemic activity in Wistar rat assessed as reduction in plasma cholesterol level at 472 umol/kg/day administered through diet for 4 days; type: functional; details: 96 h; in short: as §1
[30] = tested on: Rattus norvegicus; test: Increase in cholesterol level in Wistar rat liver at 472 umol/kg/day administered through diet for 4 days; type: ADME, organism-based; details: in vivo, po, 96 h
[31] = tested on: Rattus norvegicus; test: Hypolipidemic activity in Wistar rat assessed as reduction in plasma triglyceride level at 472 umol/kg/day administered through diet for 4 days; type: functional; details: 96 h
[32] = tested on: Rattus norvegicus; test: Hypolipidemic activity in Wistar rat assessed as reduction in plasma cholesterol level at 477 umol/kg/day administered through diet for 4 days; type: functional; details: 96 h; in short: as §1
[33] = tested on: Rattus norvegicus; test: Increase in liver weight in Wistar rat at 477 umol/kg/day administered through diet for 4 days; type: ADME, organism-based; details: in vivo, po, 96 h
[34] = tested on: Rattus norvegicus; test: Increase in cholesterol level in Wistar rat liver at 477 umol/kg/day administered through diet for 4 days; type: ADME, organism-based; details: in vivo, po, 96 h
[35] = tested on: Rattus norvegicus; test: Hypolipidemic activity in Wistar rat assessed as reduction in plasma triglyceride level at 477 umol/kg/day administered through diet for 4 days; type: functional; details: 96 h
[36] = tested on: Rattus norvegicus; test: Hypolipidemic activity in Wistar rat assessed as reduction in plasma triglyceride level at 509 umol/kg/day administered through diet for 4 days; type: functional; details: 96 h
[37] = tested on: Rattus norvegicus; test: Increase in cholesterol level in Wistar rat liver at 509 umol/kg/day administered through diet for 4 days; type: ADME, organism-based; details: in vivo, po, 96 h
[38] = tested on: Rattus norvegicus; test: Hypolipidemic activity in Wistar rat assessed as reduction in plasma cholesterol level at 509 umol/kg/day administered through diet for 4 days; type: functional; details: 96 h; in short: as §1
[39] = tested on: Rattus norvegicus; test: Increase in liver weight in Wistar rat at 509 umol/kg/day administered through diet for 4 days; type: ADME, organism-based; details: in vivo, po, 96 h
[40] = tested on: Rattus norvegicus; test: Increase in liver weight in Wistar rat at 415 umol/kg/day administered through diet for 4 days; type: ADME, organism-based; details: in vivo, po, 96 h; in short: as §2
[41] = tested on: Rattus norvegicus; test: Increase in cholesterol level in Wistar rat liver at 415 umol/kg/day administered through diet for 4 days; type: ADME, organism-based; details: in vivo, po, 96 h
[42] = tested on: Rattus norvegicus; test: Hypolipidemic activity in Wistar rat assessed as reduction in plasma triglyceride level at 415 umol/kg/day administered through diet for 4 days; type: functional; details: 96 h; in short: as §3
[43] = tested on: Rattus norvegicus; test: Hypolipidemic activity in Wistar rat assessed as reduction in plasma cholesterol level at 415 umol/kg/day administered through diet for 4 days; type: functional; details: 96 h; in short: as §4

SMILES: CCCCCCCCCCCCCCOc1ccc(C=O)cc1
inhibition in vivo at 499 µmol/kg [1]: 25%
Activity [2]: 12%
Activity [3]: 18%
inhibition in vivo at 499 µmol/kg [4]: 68%

SMILES: CCCCCCCCCCCCCCCCOc1ccc(C(=O)CC(=O)OC)cc1
Activity [24]: 18%
inhibition in vivo at 339 µmol/kg [25]: 32%
inhibition in vivo at 339 µmol/kg [26]: 57%
Activity [27]: 2%

SMILES: CCCCCCCCCCCCCCOc1ccc(CC(=O)OC)cc1
Activity [28]: 8%
inhibition in vivo at 472 µmol/kg [29]: 0%
Activity [30]: 0%
inhibition in vivo at 472 µmol/kg [31]: 23%

SMILES: CCCCCCCCCCCCCCOc1ccc(C)cc1
inhibition in vivo at 509 µmol/kg [36]: 30%
Activity [37]: 0%
inhibition in vivo at 509 µmol/kg [38]: 0%
Activity [39]: 10%

The next lines start with results.

Activity [5]: 15%
Activity [8]: 17%
SMILES: CCCCCCCCCCCCCCOc1ccc(CCC(=O)OC)cc1
inhibition in vivo at 401 µmol/kg [6]: 73%
inhibition in vivo at 401 µmol/kg [7]: 41%

Activity [11]: 215%
Activity [13]: 323%
Activity [15]: 38%
Activity [16]: 79%
Activity [19]: 29%
SMILES: CCCCCCCCCCCCc1ccc(C(=O)O)cc1
inhibition in vivo at 558 µmol/kg [9]: 78%
inhibition in vivo at 179 µmol/kg [10]: 62%
inhibition in vivo at 558 µmol/kg [12]: 48%
inhibition in vivo at 1498 µmol/kg [14]: 74%
inhibition in vivo at 179 µmol/kg [17]: 34%
inhibition in vivo at 1498 µmol/kg [18]: 55%

Activity [21]: 11%
Activity [22]: 11%
SMILES: CCCCCCCCc1ccc(C(=O)O)cc1
inhibition in vivo at 538 µmol/kg [20]: 21%
inhibition in vivo at 538 µmol/kg [23]: 6%

Activity [33]: 17%
Activity [34]: 33%
SMILES: CCCCCCCCCCCCCCOc1ccc(CO)cc1
inhibition in vivo at 477 µmol/kg [32]: 35%
inhibition in vivo at 477 µmol/kg [35]: 41%

Activity [40]: 4%
Activity [41]: 13%
SMILES: CCCCCCCCCCCCCCCc1ccc(C(=O)O)cc1
inhibition in vivo at 415 µmol/kg [42]: 58%
inhibition in vivo at 415 µmol/kg [43]: 27%
